This is a sample that favours compounds with a hit; in the whole collection about 3.5% have one here.
RGS4 inh: RGS4 inhibitors, primary screen, cell-based, HEK293 M3R inducible RGS4, calcium flux; AID 463165, 2010; Fluo-4 calcium flux; stronger effect = higher value; triggered by carbachol at its EC20; B-score at 10 µM; 310,000 compounds, 0.45% hits;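 active means B-score, a plate-corrected calcium signal, over three deviations above library mean, with baseline fluorescence within five deviations of library mean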;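 further: RGS4 expression induced by doxycycline in cells with stable M3 receptor; B-score is computed from the integrated fluorescence ratio over baseline after carbachol; higher B-score means a larger calcium signal and so more RGS4 inhibition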
Target sequence (P49798 whole entry, looked up): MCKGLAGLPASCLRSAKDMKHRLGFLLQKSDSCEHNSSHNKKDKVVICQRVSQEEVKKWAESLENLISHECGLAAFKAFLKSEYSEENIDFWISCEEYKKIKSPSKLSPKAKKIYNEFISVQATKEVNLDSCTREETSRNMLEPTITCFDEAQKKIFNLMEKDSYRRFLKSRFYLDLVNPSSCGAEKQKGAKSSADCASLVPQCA
MrgX1 allo act: positive allosteric modulators of MrgX1, primary screen, HEK293 cells, Fluo-4 calcium flux. FDSS; stronger effect = higher value. B-score at 10 µM. Mas-related G-protein coupled receptor member X1 (Homo sapiens), Q96LB2. 310,000 compounds, 0.63% hits. AID 588675, 2011;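 active means plate-corrected calcium response at least 3 library SD above typical, normal starting fluorescence, not activating the receptor alone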;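 further: compound read alongside a low EC10 to EC30 dose of BAM8-22 agonist; peak minus trough fluorescence over baseline measured at the second addition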
Target sequence (Q96LB2 whole entry, looked up): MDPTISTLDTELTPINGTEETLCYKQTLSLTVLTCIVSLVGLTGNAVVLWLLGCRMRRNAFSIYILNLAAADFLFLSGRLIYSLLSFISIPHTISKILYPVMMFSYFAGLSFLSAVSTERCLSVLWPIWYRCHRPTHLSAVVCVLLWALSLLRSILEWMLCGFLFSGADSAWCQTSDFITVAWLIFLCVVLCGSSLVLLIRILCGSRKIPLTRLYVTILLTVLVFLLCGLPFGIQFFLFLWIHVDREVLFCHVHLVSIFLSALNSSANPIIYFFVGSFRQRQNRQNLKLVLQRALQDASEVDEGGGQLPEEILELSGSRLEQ
MrgX1 ag: agonists of human MrgX1 receptor, primary screen, HEK293 cells, Fluo-4 calcium flux; Fluo-4 calcium fluorescence, agonist mode; stronger effect = higher value; 310,000 compounds, 0.44% hits; B-score at 10 µM; AID 588627, 2011; Mas-related G-protein coupled receptor member X1 (Homo sapiens), Q96LB2;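 active means calcium response B-score plate-corrected fluorescence ratio at least 3 library SD, with starting fluorescence B-score inside 5 SD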
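times = overnight plating, then 30 min 37 °C plus 30 min room-temperature dye loading | assay system = stable human MrgX1 HEK293 cell line | input = fifteen thousand cells per well | signal = kinetic calcium dye fluorescence, Fluo-4 NW | dosing = compound delivered in addition one of three | read-out = B-scored fluorescence response ratio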
RGS4 act: RGS4 potentiators or activators, primary screen, cell-based, HEK293 M3R inducible RGS4, calcium flux; 310,000 compounds, 0.92% hits; carbachol calcium flux Fluo4; stronger effect = lower value; B-score at 10 µM; AID 463111, 2010;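 active means B-score of the integrated calcium signal more than 4 SD below the library mean, with starting fluorescence not abnormally high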;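 further: negative B-score means reduced calcium response which marks RGS4 activation or potentiation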
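System: HEK293 FlpIn-TREx cells, stable M3R, doxycycline-inducible RGS4. Timing: overnight RGS4 induction, 30 min dye load 37 °C, 20 min compound RT. Also added: carbachol, ECmax concentration. Measured by: Fluo4 fluorescence kinetic imaging of calcium. Evaluation: integrated calcium ratio converted to B score.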
MrgX1 antagonist: antagonists of human MrgX1 receptor, primary screen, HEK293 cells, Fluo-4 calcium flux; 310,000 compounds, 1.3% hits; Mas-related G-protein coupled receptor member X1 (Homo sapiens), Q96LB2; BAM8-22 antagonism; stronger effect = lower value; B-score at 10 µM;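 active means calcium-response B-score plate-corrected more than 3 library SD below zero, starting fluorescence within 5 deviations, no agonist response on first addition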;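 further: peak minus trough fluorescence over baseline after final BAM8-22 challenge near maximal dose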
MrgX1 ag reconf: MrgX1 receptor agonists, duplicate retest, confirmation, HEK293 cells, Fluo-4 calcium flux; shares compounds with MrgX1 ag; Fluo-4 calcium fluorescence, FDSS; activation, % at 10 µM; 600 compounds, 78% hits;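 active means calcium signal rise, corrected for plate position, at least 3 library SD high, with starting brightness within 5 such deviations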; further: reference of the scale not given here
HEK293 Ca flux: nonspecific calcium signal in parental HEK293, confirmation, counter-screen for MrgX1 antagonist project, parental HEK293 cells, Fluo-4 calcium flux; shares compounds with MrgX1 antagonist; Fluo-4 calcium fluorescence, FDSS; fluorescence ratio F(max-min)/F0 at 10 µM; 4,000 compounds, 2% hits; AID 624111, 2012;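 active means duplicate-averaged calcium fluorescence ratio at least three times the standard deviation of buffer wells, a nonspecific response in parental cells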
HEK293 Ca counter: calcium response in parental HEK293 cells, primary screen, counter-screen for MrgX1 allosteric activator project, cell-based, Fluo-4 calcium flux, duplicate | shares compounds with MrgX1 antagonist | Fluo-4 fluorescence ratio; stronger effect = higher value | fluorescence ratio F(max-min)/F0 at 10 µM | 4,000 compounds, 0.4% hits | AID 624114, 2012;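 active means calcium fluorescence ratio, averaged over duplicates, at least 3 SD of the buffer-well ratio, meaning a nonspecific response in receptor-free cells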;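 further: untransfected parental HEK293 lacking MrgX1 used as counterscreen for MrgX1 allosteric activators; fluorescence change taken during the second addition on a kinetic imager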
HEK293 Ca cntr2: calcium response in parental HEK293 cells, primary screen, counter-screen for MrgX1 agonist project, cell-based, Fluo-4 calcium flux, duplicate, agonist mode; shares compounds with MrgX1 antagonist; Fluo-4 calcium fluorescence (FDSS); stronger effect = higher value; fluorescence ratio F(max-min)/F0 at 10 µM; 4,000 compounds, 8.7% hits;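 active means calcium fluorescence ratio at least three times the spread of buffer wells, meaning a non-specific response in parental cells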
* = called active by the depositor; i = inactive; nt = no result shown.

SMILES | RGS4 inh | MrgX1 allo act | MrgX1 ag | RGS4 act | MrgX1 antagonist | MrgX1 ag reconf | HEK293 Ca flux | HEK293 Ca counter | HEK293 Ca cntr2
O=C(CCc1nnc(C2(c3ccc(Cl)cc3)CCC2)o1)N1CCCC(O)C1 (stereo not given) | i | i | i | i | i | nt | nt | nt | nt
Cc1nn(-c2ccccc2)c2c1C(c1ccc(F)cc1F)C(C#N)=C(N)O2 (stereo not given) | i | i | 27* | i | i | 183%* | i | i | i
CNC(=O)N1CCC(C(=O)c2c(C)c(C)c(C)c(C)c2C)CC1 | i | i | i | i | i | nt | nt | nt | nt
CC(C)(C)Nc1c2ccccc2nc2ccccc12 | i | i | 35* | i | i | 157%* | i | i | i
Cn1c2ccccc2c(=O)c2c(=O)n(C3CCCCC3)c(-c3cccs3)nc21 | i | i | 110* | i | i | 596%* | i | i | 98*
O=C(Nc1ccccc1)Nc1ccc2ccccc2c1 | i | i | 34* | i | i | i | i | i | i
CC(C)c1[nH]nc2c1C(c1ccco1)C(C#N)=C(N)O2 (stereo not given) | i | i | 27* | i | i | i | i | i | i
CCOC(=O)N1CCN(C(=O)c2c[nH]c3ccc(S(=O)(=O)N(C)c4cccc(C)c4)cc3c2=O)CC1 | i | i | 34* | i | i | 191%* | i | i | 50*
CCOc1ccc(OCC)c(NC(=O)C2CCN(c3cnccn3)CC2)c1 | i | i | i | i | i | nt | nt | nt | nt
O=C(Nc1cccc(Cl)c1)Nc1cccc(Cl)c1 | i | i | i | i | i | nt | nt | nt | nt
O=C(COc1ccccc1)NNC(=S)NC(=O)c1ccccc1 | i | i | i | i | i | nt | nt | nt | nt
CC(=O)Nc1ccc(C(=O)CSc2nccc(=O)[nH]2)cc1 | i | i | i | i | i | nt | nt | nt | nt
COC(=O)c1ccccc1NC(=O)CCC(=O)N1CC(C)Oc2ccc(C)cc21 (stereo not given) | i | i | i | i | i | nt | nt | nt | nt
COc1ccc(/C=N/NC(=O)c2ccc(N(C)S(=O)(=O)c3ccccc3)cc2)c(OC)c1 | i | i | i | i | i | nt | nt | nt | nt
COc1ccc(-c2csc(NC(=O)CS(=O)(=O)c3ccc(F)cc3)n2)cc1OC | i | i | 55* | i | i | i | i | i | i
CCC(C)[C@H]1CNCCN1CCc1cc(C(F)(F)F)cc(C(F)(F)F)c1 (stereo not given in full) | i | i | i | i | i | nt | nt | nt | nt
CN1C2CCC1CC(OC(=O)C(CO)c1ccccc1)C2 (stereo not given) | nt | i | i | nt | i | nt | nt | nt | nt
O=C(NNC(=S)NC(=O)C12CC3CC(CC(C3)C1)C2)c1ccncc1 | i | i | 117* | i | i | 600%* | i | i | 121*
Nc1ccc(C23CC4CC(CC(CO)(C4)C2)C3)cc1 | i | i | i | i | i | nt | nt | nt | nt
COc1ccc(OCCn2c(N)nc3ccccc32)cc1 | i | i | 30* | i | i | 153%* | i | i | i
Cc1ccc(S(=O)(=O)Nc2ccc3c(c2)c2c(n3S(=O)(=O)c3ccc(C)cc3)CCCC2=O)cc1 | i | i | i | i | i | nt | nt | nt | nt
Cc1ccc2nc(/C(C#N)=C\c3ccc(N4CCOCC4)o3)[nH]c2c1 | i | i | 68* | i | i | i | 0.33* | i | i
COc1ccc(C2=CC(c3ccc(C)cc3)n3nnnc3N2)cc1 (stereo not given) | i | i | i | i | i | nt | nt | nt | nt
Cn1c(=O)c2[nH]c(C3CCCC3)nc2n(C)c1=O | i | i | 36* | i | i | i | i | i | i
Cc1ccc(NS(=O)(=O)c2ccc(C(=O)N3CCC3)cc2)cc1 | i | i | i | i | i | nt | nt | nt | nt
SMILES | RGS4 inh | MrgX1 allo act | MrgX1 ag | RGS4 act | MrgX1 antagonist | MrgX1 ag reconf | HEK293 Ca flux | HEK293 Ca counter | HEK293 Ca cntr2
O=C(CCC1CCCC1)c1c(O)c2ccccc2oc1=O | i | i | 87* | i | i | 564%* | i | i | 111*
CC1(C)CC(=O)C(N=Nc2ccc(-c3ccccc3)cc2)=C(O)C1 | i | i | i | i | i | nt | nt | nt | nt
Cn1c(-c2cnn(-c3ccccc3)c2-n2cccc2)n[nH]c1=S | i | i | i | i | i | nt | nt | nt | nt
Cc1cc(NCc2ccccc2)nc2ccccc12 | i | i | 83* | i | i | 293%* | i | i | i
CCOc1cccc(C(=O)N/N=C/c2coc3ccccc3c2=O)c1 | i | i | i | i | i | nt | nt | nt | nt
Cc1cccc2c1N(CCCOc1ccccc1)C(=O)C2=O | i | i | 35* | i | i | 251%* | i | i | 50*
COc1ccc(N=C2NC(=O)S/C2=C\c2ccc(N(C)C)cc2)cc1 | i | i | 26* | -7.2* | i | 230%* | i | i | 57*
CC(=O)c1ccc(OCCCC(=O)Nc2cccc(-c3nn[nH]n3)c2)cc1 | i | i | i | i | i | nt | nt | nt | nt
COc1ccccc1/C=C/C=C(\C#N)C(=O)NC(C)c1ccccc1 (stereo not given) | i | i | i | i | i | nt | nt | nt | nt
